# Experimental data published in publication PMC11268778 (International Journal of Nanomedicine, 2024).
# Legend:
# [1] = In vitro release from PLGA-NPs; format: physicochemical; conditions: 1 mg NPs in 1.5 mL PBS pH 7.2, 37 °C, FITC fluorescence, triplicate
# Encapsulation = format: physicochemical; conditions: estimated from FITC signals of supernatants of broken minus un-broken NPs
# Outline: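 PLGA (5 mg/mL in acetonitrile) containing FITC-labelled peptide was injected at 2 mL/min into 0.1% PVA and stirred 48 h. Particles were washed three times (15,000 rpm, 10 min) and freeze-dried. 1 mg NPs was disrupted in 50% DMSO/0.5% SDS/0.1 M NaOH for 1 h. FITC was read at 488/520 nm against a free-peptide calibration line. Surface-adsorbed fraction = broken minus unbroken supernatant signal. Triplicate.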
Substance,peptide released from PLGA-NPs at 0.5 h [1] [%],peptide adsorbed on the external surface of NPs (Encapsulation)
βAla-G-βAla-QL-PEG-AAFAARAV [Ctrl PEG-Val],100,–
βAla-G-βAla-QL-PEG-AAFAARA [Ctrl PEG],–,~ 63%
